From PubChem BioAssay
Rows were chosen to be rich in hits. Some 1.5% of all compounds tested hit in one or more screens of this group.
CXCR6 inh: inhibitors of human CXCR6 receptor | AID 602244 | inhibition, % at 20 µM | 360,000 tested, 0.36% active | CHO-K1 PathHunter CXCR6 beta-arrestin, luminescence | O00574; in the data active = inhibition above about 34%, passing the limit was not always enough;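 note: antagonist mode with CXCL16 agonist at 10 nM final; 0% = 10 nM CXCL16 with DMSO and 100% = unstimulated wells without agonist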
Target sequence (O00574 whole entry, looked up): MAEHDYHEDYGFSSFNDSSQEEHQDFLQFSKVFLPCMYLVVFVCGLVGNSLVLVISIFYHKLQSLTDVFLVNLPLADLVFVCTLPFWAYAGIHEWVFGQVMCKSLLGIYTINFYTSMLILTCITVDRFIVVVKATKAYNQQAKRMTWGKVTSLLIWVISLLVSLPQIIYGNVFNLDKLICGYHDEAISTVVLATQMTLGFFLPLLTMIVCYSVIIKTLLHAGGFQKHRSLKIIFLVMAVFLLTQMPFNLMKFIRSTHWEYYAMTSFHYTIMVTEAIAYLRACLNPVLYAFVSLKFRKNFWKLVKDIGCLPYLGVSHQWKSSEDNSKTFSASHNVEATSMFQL
CCR6 antag: CCR6 (human) receptor antagonism | P51684 | CHO-K1 CCR6 PathHunter beta-arrestin, luminescence, CCL20-stimulated | inhibition, % at 20 µM | 340,000 tested, 0.49% active;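 active = compounds whose inhibition of the agonist-driven luminescence signal at 20 µM reaches about 50%, limit read from the data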;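 note: cells stimulated with CCL20 at 14 nM final; plate controls were DMSO with CCL20 for no effect and DMSO without agonist for full effect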
Target sequence (P51684 whole entry, looked up): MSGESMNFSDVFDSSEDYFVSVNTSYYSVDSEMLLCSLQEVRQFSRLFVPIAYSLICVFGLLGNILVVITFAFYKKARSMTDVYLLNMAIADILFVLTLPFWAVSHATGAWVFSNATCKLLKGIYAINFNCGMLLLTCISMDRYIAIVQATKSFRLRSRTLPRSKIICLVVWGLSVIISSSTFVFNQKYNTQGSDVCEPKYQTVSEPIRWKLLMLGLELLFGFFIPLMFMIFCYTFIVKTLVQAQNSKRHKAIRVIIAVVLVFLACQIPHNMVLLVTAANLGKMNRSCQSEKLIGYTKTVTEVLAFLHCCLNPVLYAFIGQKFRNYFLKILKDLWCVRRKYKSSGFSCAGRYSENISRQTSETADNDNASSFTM
APJ ag: agonists of human APJ apelin receptor | P35414 | 330,000 tested, 0.11% active | activation, % at 20 µM | CHO-K1 APJ PathHunter beta-arrestin, luminescence; 0% DMSO wells, 100% apelin | AID 2520;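 active = activation more than six SD over the plate average, tested at 20 µM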;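 note: 0% = DMSO alone and 100% = apelin-13 at 10 nM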
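Test system – PathHunter CHO-K1 APJ (AGTRL-1) beta-arrestin reporter cells · Input – 1000 cells/well · Compound – single test compound dose, 20 µM final, 1% DMSO · Times – compound stimulation 90 min at 25 °C, detection 60 min · Technique – beta-gal luminescence · Read-out basis – APJ–arrestin association signal · Control set – negative DMSO alone, positive Apelin-13 at 10 nM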
APJ antag: APJ receptor antagonism; CHO-K1 APJ beta-arrestin complementation, luminescence; P35414; 330,000 tested, 0.32% active; inhibition, % at 20 µM;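 active = inhibition above about 40% at 20 µM, limit read from the data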;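 note: cells challenged with 10 nM apelin-13 agonist together with compound; plate controls were apelin-13 plus DMSO wells for no effect and DMSO wells lacking apelin-13 for full effect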
EBI2 block: blocks human EBI2 receptor beta-arrestin signaling; P32249; EBI2 beta-arrestin recruitment, luminescence, 7a,25-OHC stimulated; inhibition, % at 5 µM; 360,000 tested, 0.81% active; in the data active = inhibition above about 38%;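 note: enzyme fragment complementation signal reports receptor beta-arrestin coupling in cells; 0% = agonist plus DMSO wells and 100% = wells without agonist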
APJ antag confirm: APJ receptor antagonism confirmation; shares compounds with APJ antag; inhibition, % at 20 µM; 950 tested, 66% active; APJ beta-arrestin recruitment, luminescence, antagonist mode; in the data active = inhibition above about 50%
An asterisk follows results filed as active; / = no result given.

SMILES | CXCR6 inh | CCR6 antag | APJ ag | APJ antag | EBI2 block | APJ antag confirm
CC1(C(=O)NS(=O)(=O)C2CC2)CCCN(C(=O)COCc2ccccc2)C1 (stereo not drawn) | 8.4 | / | / | / | 0.2 | /
CC1(C)C(/C=C/C=C/C=C/C=C2\N(CCCCS(=O)(=O)O)c3ccc4ccccc4c3C2(C)C)=[N+](CCCCS(=O)(=O)[O-])c2ccc3ccccc3c21 | 18.2 | 45.8 | 0.6 | 5.6 | -3.2 | /
CCCCCCCCN1C(=O)[C@H](CC(=O)NCCc2ccccc2OC)C[C@@]2(C(=O)OC)CC(C)(C)CC=C12 | / | / | / | / | 23.2 | /
O=C(CCC(=O)OCC(=O)c1ccc(Cl)cc1Cl)Nc1cccc2cccnc12 | 12.0 | 62.4* | -11.6 | 64.3* | 8.9 | 92.4*
Cc1cccc2c1NC(=O)C2=Nc1ccc(Cl)cc1 | 32.2 | 75.9* | -13.8 | 63.0* | 9.2 | 93.9*
COc1cc2c(=O)n(Cc3ccccc3)c(=O)n(CC(=O)NCC3CCCO3)c2cc1OC (stereo not drawn) | -4.5 | 3.0 | -1.5 | 40.2* | 2.6 | 6.9
CCN1CCN(CC(O)COc2ccc3c(c2)CCC3)CC1 (stereo not drawn) | -0.8 | -5.8 | -2.5 | 6.2 | -4.8 | /
CCCCN(C)CCNC(=O)CN1C(=O)CSc2ccc(S(=O)(=O)N3CCCCC3)cc21 | -7.1 | 14.9 | -4.8 | 49.4* | -11.2 | -27.1
CN(C)S(=O)(=O)c1cccc(COC(=O)CCNC(=O)c2ccc([N+](=O)[O-])cc2)c1 | -11.6 | 9.4 | -2.7 | -5.3 | 9.4 | /
COc1ccc(C2=Cc3ccccc3C(CC(=O)C3CC3)N2c2ccc(-c3cc(OC)c(OC)c(OC)c3)cc2)cc1 (stereo not drawn) | 4.2 | / | / | / | -6.7 | /
Cc1ccc(C(=O)COC(=O)CNC(=O)C(c2ccccc2)c2ccccc2)cc1[N+](=O)[O-] | 22.7 | 58.4* | -14.9 | 64.5* | 10.0 | 66.7*
COc1ccc(C(=O)Cn2nnc(-c3ccccc3NC(=O)c3ccco3)n2)cc1 | -7.6 | 17.0 | -0.3 | 13.1 | 7.6 | /
O=C1NC(=S)N/C1=C/c1cccc([N+](=O)[O-])c1O | 43.8* | 46.3 | -11.1 | 43.2* | 5.8 | 79.2*
Cc1ccc(C(=O)OCC(=O)Nc2ccc(C(N)=O)cc2)s1 | -1.9 | 5.7 | -3.0 | -32.6 | -8.9 | /
Cc1ccc(SCCNC(=O)c2ccc(C)c(S(=O)(=O)Nc3cccc(C)c3)c2)cc1 | 13.7 | 16.8 | -0.6 | -14.2 | 42.1 | /
O=C(COC(=O)c1ccc(F)c([N+](=O)[O-])c1)NC(=O)NCc1ccccc1 | -13.3 | -7.5 | 10.0 | 13.8 | -3.0 | /
Cc1cc(=O)n2nc(N3CCC(C(=O)NCc4ccco4)CC3)sc2n1 | -2.4 | 4.9 | -0.3 | 8.7 | 3.4 | /
CCOc1cc(/C=C2\SC(=S)N(Nc3ccccc3)C2=O)ccc1O | 43.7* | 61.9* | -10.6 | 52.5* | 16.5 | 107.6*
O=C(CN1C(=O)C2C3CC(C(Br)C3Br)C2C1=O)OCC(=O)c1cccc([N+](=O)[O-])c1 (stereo not drawn) | 26.1 | 41.6 | -7.2 | 44.1* | 4.8 | 58.5*
C=CCNC(=S)N/N=C(\C)c1ccccn1 | 20.4 | 49.5 | -6.3 | 66.9* | 37.9 | 48.0
Cc1cccnc1C1=NOC(Cc2ccccc2)C(=O)N1CCOc1ccc(F)cc1 (stereo not drawn) | 12.4 | / | / | / | -0.2 | /
CN(C)S(=O)(=O)c1ccc(SCC(=O)Nc2cccc(S(=O)(=O)N3CCCC3)c2)nc1 | 3.1 | 5.9 | / | / | -0.1 | /
Cc1ccc(N2C(=O)C(Cc3ccc(O)cc3)NC2=S)cc1C (stereo not drawn) | 8.5 | -44.3 | 0.8 | 66.5* | 0.8 | 42.0
COc1ccc(NC(=S)N2CCC(C(O)(c3ccccc3)c3ccccc3)CC2)cc1 | 3.8 | 18.5 | -0.7 | 19.6 | 21.0 | /
Cn1cc(Cc2ccc(C(=O)N3CCN(Cc4ccccc4)CC3)cn2)c2ccccc21 | 11.4 | / | / | / | 8.6 | /
SMILES | CXCR6 inh | CCR6 antag | APJ ag | APJ antag | EBI2 block | APJ antag confirm
CCCCn1c(NC(=O)c2ccccc2Cl)c(C#N)c2nc3ccccc3nc21 | 6.5 | 27.9 | -13.4 | 43.5* | 1.3 | 36.1
O=C(O)c1cccc(Nc2ccc3nonc3c2[N+](=O)[O-])c1 | -3.6 | -3.0 | 1.8 | 1.7 | -7.0 | /
Oc1ccccc1N=Nc1nc(-c2ccccc2)c(-c2ccccc2)[nH]1 | 32.7 | 70.2* | -12.0 | 61.5* | 0.4 | 104.0*
O=C(c1ccco1)N1CCN(C(=O)C2(S(=O)(=O)c3ccc(Cl)cc3)CC2)CC1 | 5.6 | -2.9 | 2.1 | 40.6* | -1.2 | 14.4
O=C(c1ccc(NS(=O)(=O)c2ccccc2)cc1)N1CCN(c2ccccc2)CC1 | 7.3 | 22.9 | -3.5 | -13.3 | -3.8 | /
Oc1ccc(Cl)c(CN2CCN(c3ncc(Cc4ccccc4)cn3)CC2)c1 | / | / | / | / | 1.1 | /
CN(Cc1ccccc1)C(=O)COC(=O)c1cc(=O)c2ccccc2o1 | 1.8 | 3.1 | -0.3 | 18.4 | 4.8 | /
Cn1cccc1Cc1nnc(SCC(=O)NCc2ccc(F)cc2)n1-c1ccc(F)cc1 | -1.4 | -1.5 | -0.9 | 58.0* | 18.8 | 14.0
C/C(=N\NC(=O)C1COc2ccccc2O1)c1ccc(C)o1 (stereo not drawn) | 14.6 | 18.9 | -6.6 | -1.1 | 0.7 | /
Cc1ccc(C)c(NCC(=O)c2ccc(Cl)cc2)c1 | 22.3 | 60.1* | -13.7 | 72.9* | 28.3 | 87.9*
COc1ccc(C(=O)CCC(=O)N2CCN(c3cccc(Cl)c3)CC2)cc1 | -12.3 | 2.8 | -2.5 | 19.6 | 5.2 | /
Cc1ccc(C)c(NS(=O)(=O)c2cc(C(=O)NCc3ccncc3)ccc2C)c1 | -14.7 | 13.2 | -1.6 | -7.0 | -4.0 | /
Cc1ccc(C(=O)CNc2cc(C)ccc2C)cc1 | 31.5 | 72.5* | -15.5 | 43.3* | 21.0 | 117.6*
COc1cc(/C=C2/SC(=S)N(CC3CCCO3)C2=O)ccc1O (stereo not drawn) | 42.0* | 73.2* | -4.4 | 47.6* | 7.5 | 88.2*
COc1ccc(/C=C/C(=O)NC(=S)Nc2cc([N+](=O)[O-])ccc2O)cc1OC | 33.3 | 29.1 | -6.2 | 42.4* | -7.0 | 59.9*
Cc1ccccc1N1CC(C(=O)Nc2ccc(S(=O)(=O)NCC3CCCO3)cc2)CC1=O (stereo not drawn) | 2.1 | -9.9 | -3.8 | -0.6 | 0.5 | /
CCOc1cc(/C=C2\SC(=S)N(C(C(=O)O)c3ccccc3)C2=O)ccc1O (stereo not drawn) | 47.6* | 50.1* | -7.8 | 49.1* | 1.1 | 92.1*
COc1cc(/C=N/NS(=O)(=O)c2ccc(C)c([N+](=O)[O-])c2)cc([N+](=O)[O-])c1O | 27.2 | 47.0 | -5.9 | 50.4* | 0.7 | 59.7*
Cc1ccccc1NCC(=O)c1ccc(Br)cc1 | 22.4 | 49.4 | -14.2 | 46.2* | 8.6 | 99.5*
CC(C)(C)NC(=O)C(c1cc2ccccc2o1)n1c(-c2ccc(-c3ccccc3)cc2)nc2ccccc21 (stereo not drawn) | / | / | / | / | 36.9 | /
COc1ccc(Cn2nnnc2C(c2cc(OC)ccc2OC)N2CCC(C(N)=O)CC2)cc1 (stereo not drawn) | -2.1 | -2.8 | -0.7 | 42.9* | -5.6 | 19.7
